According to ChEMBL document CHEMBL4270638, “Sulfonyl-containing phenyl-pyrrolyl pentane analogues: Novel non-secosteroidal vitamin D receptor modulators with favorable physicochemical properties, pharmacokinetic properties and anti-tumor activity” (Eur J Med Chem, 2018):
Activity calls are given as the source filed them. No cut-off for these calls is given here.

Assays:
Mus musculus = test: Hypercalcemic effect in Balb/c nude mouse xenografted with human MCF7 cells assessed as effect on serum calcium level at 10 mg/kg, ip administered three times a week for three weeks starting from day 7 after tumor cell inoculation measured on day 17 during compound dosing (reference value: 0.6 umol/ml); assay type: ADME, organism-based; settings: in vivo
[1] = Bioavailability in Sprague-Dawley rat at 20 mg/kg, ip by HPLC method; assay type: ADME, organism-based; settings: in vivo
Outline: (§1)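 Male Sprague-Dawley rats, 180–220 g, n = 3 per group. Dosed iv at 5 mg/kg or ip at 20 mg/kg in ethanol/EL/saline (1:1:18). Plasma sampled at 0, 0.083, 0.167, 0.25, 0.5, 1, 2, 4, 8, 12 and 24 h and centrifuged 12000 rpm for 10 min. Plasma drug measured by HPLC; parameters by PK modelling; mean ± SD.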

[2] = Clearance in Sprague-Dawley rat at 5 mg/kg, iv by HPLC method; assay type: ADME, organism-based; settings: in vivo; outline: as §1
MCF7 [3] = test: Induction of apoptosis in human MCF7 cells expressing VDR siRNA assessed as late apoptotic cells at 1 uM after 24 hrs by Annexin-V-FITC/propidium iodide staining based flow cytometry (reference value: 1.01%); assay type: functional
MCF7 [4] = test: Antiproliferative activity against human MCF7 cells expressing VDR siRNA assessed as reduction in BrdU incorporation after 16 hrs by ELISA; assay type: functional, cell-based; settings: MCF7, 16 h
[5] = AUC in Sprague-Dawley rat at 20 mg/kg, ip by HPLC method; assay type: ADME, organism-based; settings: in vivo; outline: as §1
MCF7 [6] = test: Antitumor activity against human MCF7 cells xenografted in Balb/c nude mouse assessed as reduction in tumor growth at 10 mg/kg, ip administered three times a week for three weeks starting from day 7 after tumor cell inoculation; assay type: functional, organism-based
Outline: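 […] BALB/c-nu mice, 10 weeks old. 1×10^7 MCF-7 cells injected into the left fourth mammary fat pad; dosing began at about 50 mm3 tumour volume (day 7), n = 5 per group. Dosed ip at 10 mg/kg in ethanol/EL/saline 1:1:18, three times weekly for three weeks. Tumour volume by calipers = length × width² × 0.5; tumour weight and body weight recorded.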

MCF7 [7] = test: Induction of apoptosis in human MCF7 cells assessed as upregulation of p21 expression at 1 uM after 24 hrs by Western blot analysis; assay type: functional, cell-based
Outline: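 MCF-7 cells treated at 1 µM for 24 h. Lysates resolved by 10% SDS-PAGE and transferred to PVDF. Probed with rabbit anti-p21, anti-p27 and anti-Bax antibodies, with mouse anti-β-actin as loading control. HRP-conjugated secondary antibodies; bands detected on an infrared scanner.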

[8] = Half life in Sprague-Dawley rat at 20 mg/kg, ip by HPLC method; assay type: ADME, organism-based; settings: in vivo; outline: as §1
MCF7 [9] = test: Induction of apoptosis in human MCF7 cells expressing scrambled siRNA assessed as live cells at 1 uM after 24 hrs by Annexin-V-FITC/propidium iodide staining based flow cytometry (reference value: 97.93%); assay type: functional
MCF7 [10] = test: Induction of apoptosis in human MCF7 cells expressing scrambled siRNA assessed as necrotic cells at 1 uM after 24 hrs by Annexin-V-FITC/propidium iodide staining based flow cytometry (reference value: 0.16%); assay type: functional
[11] = AUC in Sprague-Dawley rat at 5 mg/kg, iv by HPLC method; assay type: ADME, organism-based; settings: in vivo; outline: as §1
MCF7 [12] = test: Cell cycle arrest in human MCF7 cells expressing VDR siRNA assessed as accumulation at S phase at 1 uM after 24 hrs by propidium iodide staining based flow cytometry (reference value: 32%); assay type: functional
[13] = target: T1, Retinoic acid receptor RXR-alpha/Vitamin D3 receptor (Homo sapiens, UniProt P11473+P19793); test: Transactivation of recombinant human VDR/RXRalpha expressed in HEK293 cells after 24 hrs by Dual-luciferase reporter gene assay; assay type: cell-based
T1 sequence (P11473 whole entry): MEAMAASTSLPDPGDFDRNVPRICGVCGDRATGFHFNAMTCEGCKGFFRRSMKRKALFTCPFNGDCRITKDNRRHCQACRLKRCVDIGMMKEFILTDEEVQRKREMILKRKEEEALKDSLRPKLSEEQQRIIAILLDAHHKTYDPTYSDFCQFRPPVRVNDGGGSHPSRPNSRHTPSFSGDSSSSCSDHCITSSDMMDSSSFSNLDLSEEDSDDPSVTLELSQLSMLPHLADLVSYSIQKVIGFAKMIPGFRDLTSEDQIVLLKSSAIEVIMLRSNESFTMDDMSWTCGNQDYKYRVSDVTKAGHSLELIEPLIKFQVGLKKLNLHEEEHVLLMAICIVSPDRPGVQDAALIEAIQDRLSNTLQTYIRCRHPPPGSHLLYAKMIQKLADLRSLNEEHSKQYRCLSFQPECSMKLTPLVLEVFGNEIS
T1 sequence (P19793 whole entry): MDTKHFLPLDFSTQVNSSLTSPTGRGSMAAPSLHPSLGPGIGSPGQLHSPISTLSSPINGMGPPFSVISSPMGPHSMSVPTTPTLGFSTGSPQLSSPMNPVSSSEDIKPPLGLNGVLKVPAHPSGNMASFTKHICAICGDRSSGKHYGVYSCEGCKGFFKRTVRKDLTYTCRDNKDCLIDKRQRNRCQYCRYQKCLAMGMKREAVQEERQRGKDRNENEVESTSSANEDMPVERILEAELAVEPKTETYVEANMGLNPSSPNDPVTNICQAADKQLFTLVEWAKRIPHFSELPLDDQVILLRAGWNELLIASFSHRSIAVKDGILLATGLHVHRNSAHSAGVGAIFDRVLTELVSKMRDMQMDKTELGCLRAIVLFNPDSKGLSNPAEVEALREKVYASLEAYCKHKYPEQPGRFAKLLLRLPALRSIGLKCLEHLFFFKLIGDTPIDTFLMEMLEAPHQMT

MCF7 [14] = test: Cell cycle arrest in human MCF7 cells expressing scrambled siRNA assessed as accumulation at S phase at 1 uM after 24 hrs by propidium iodide staining based flow cytometry (reference value: 29.79%); assay type: functional

CCN(CC)CCNC(=O)c1ccc(C(CC)(CC)c2ccc(OCSC)c(C)c2)n1CC
Activity (Mus musculus): Non-Toxic
bioavailability [1]: 43.2%
clearance [2]: 7 mL/min
Activity (MCF7 [3]): 1.67%
IC50 (MCF7 [4]): > 50000 nM
AUC [5]: 20400 ng·h/mL
Activity (MCF7 [6]): Active
Activity (MCF7 [7]): Active
half-life [8]: 10.8 h
Activity (MCF7 [9]): 94.7%
Activity (MCF7 [10]): 0.34%
AUC [11]: 11800 ng·h/mL
Activity (MCF7 [12]): 32.42%
EC50 [13]: 6.41 nM
Activity (MCF7 [14]): 27.95%

CCN(CC)CCNC(=O)c1cc(C(CC)(CC)c2ccc(OCS(=O)(=O)c3ccccc3)c(C)c2)cn1CC
Activity (Mus musculus): Non-Toxic
bioavailability [1]: 40.3%
clearance [2]: 11.2 mL/min
Activity (MCF7 [3]): 1.57%
IC50 (MCF7 [4]): > 50000 nM
AUC [5]: 12000 ng·h/mL
Activity (MCF7 [6]): Active
Activity (MCF7 [7]): Active
half-life [8]: 7.65 h
Activity (MCF7 [9]): 94.96%
Activity (MCF7 [10]): 0.46%
AUC [11]: 7470 ng·h/mL
Activity (MCF7 [12]): 26.36%
EC50 [13]: 38.2 nM
Activity (MCF7 [14]): 29.66%
